Source: ChEMBL document CHEMBL1139081, “Rational design, synthesis, and structure-activity relationship of benzoxazolones: new potent mglu5 receptor antagonists based on the fenobam structure” (Bioorg Med Chem Lett, 2007)

Tests used:
[1] = molecular target: T1, Metabotropic glutamate receptor 5 (Homo sapiens, UniProt P41594); assay: Binding affinity to mGluR5
[2] = molecular target: T1, Metabotropic glutamate receptor 5; assay: Antagonist activity at mGluR5 assessed as inhibition of Ca2+ […] by FLIPR; format: functional
[3] = Clearance in rat; format: ADME, organism-based; settings: in vivo
[4] = Oral bioavailability in rat; format: ADME, organism-based; settings: in vivo
[5] = Volume of distribution in rat; format: ADME, organism-based; settings: in vivo
[6] = Half life in rat; format: ADME, organism-based; settings: in vivo
[7] = Ratio of drug level in brain to plasma in rat after 3 hrs; format: ADME; settings: brain and plasma
Summary of the method: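 Blood/brain partitioning checked 3 h after administration as brain-to-plasma concentration ratio; cerebrospinal fluid concentration also measured, expressed as percentage of plasma concentration.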

Mus musculus = organism: Mus musculus; assay: Decrease in stress-induced hyperthermia in NMRI mouse; format: functional; settings: read-out: MED
Summary of the method: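 Stress-induced hyperthermia model of anxiety in NMRI mice, read as change in temperature (DT). Oral dosing at 10 and 30 mg/kg, vehicle 0.3% Tween 80 in 0.9% NaCl, 60 min pre-treatment. Each group compared to vehicle by independent t-test.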

T1 sequence (P41594 whole entry): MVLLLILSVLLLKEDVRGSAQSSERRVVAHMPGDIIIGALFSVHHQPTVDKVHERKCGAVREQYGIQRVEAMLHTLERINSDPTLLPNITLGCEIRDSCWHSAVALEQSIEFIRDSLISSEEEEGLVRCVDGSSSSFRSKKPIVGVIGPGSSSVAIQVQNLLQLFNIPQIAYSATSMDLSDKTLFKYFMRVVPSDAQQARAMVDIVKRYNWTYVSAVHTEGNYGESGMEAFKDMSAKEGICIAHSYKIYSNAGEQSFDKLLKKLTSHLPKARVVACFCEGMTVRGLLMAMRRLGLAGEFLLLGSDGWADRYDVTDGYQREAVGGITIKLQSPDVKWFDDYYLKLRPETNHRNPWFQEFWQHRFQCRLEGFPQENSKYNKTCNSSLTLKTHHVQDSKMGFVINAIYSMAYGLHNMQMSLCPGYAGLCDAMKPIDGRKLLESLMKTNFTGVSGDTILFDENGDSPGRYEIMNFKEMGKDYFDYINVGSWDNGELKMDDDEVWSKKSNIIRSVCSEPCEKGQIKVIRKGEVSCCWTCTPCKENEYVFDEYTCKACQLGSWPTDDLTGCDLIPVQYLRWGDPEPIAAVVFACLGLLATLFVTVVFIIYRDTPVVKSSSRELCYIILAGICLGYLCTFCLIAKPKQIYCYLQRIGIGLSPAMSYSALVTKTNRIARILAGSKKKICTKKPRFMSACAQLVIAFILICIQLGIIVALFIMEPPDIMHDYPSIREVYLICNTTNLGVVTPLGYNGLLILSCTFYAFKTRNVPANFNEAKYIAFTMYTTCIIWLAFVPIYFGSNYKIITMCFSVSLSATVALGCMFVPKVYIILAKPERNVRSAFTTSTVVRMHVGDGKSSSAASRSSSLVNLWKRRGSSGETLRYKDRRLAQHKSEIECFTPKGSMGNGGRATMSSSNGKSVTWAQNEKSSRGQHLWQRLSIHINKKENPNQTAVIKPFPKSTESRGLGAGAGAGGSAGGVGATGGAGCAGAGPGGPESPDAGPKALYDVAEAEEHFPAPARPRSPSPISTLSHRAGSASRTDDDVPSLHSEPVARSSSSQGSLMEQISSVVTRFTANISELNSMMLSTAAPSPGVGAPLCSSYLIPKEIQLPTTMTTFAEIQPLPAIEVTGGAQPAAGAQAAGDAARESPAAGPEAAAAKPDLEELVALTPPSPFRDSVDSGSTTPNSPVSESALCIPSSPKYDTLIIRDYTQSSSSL

Structure (SMILES): O=C(Nc1cccc(Cl)c1)c1cccc2[nH]c(=O)[nH]c12
- Ki [1]: 3900 nM

Structure (SMILES): O=C1Cc2cccc(C(=O)Nc3cccc(Cl)c3)c2N1
- Ki [1]: 397 nM

Structure (SMILES): O=C(Nc1cc(Cl)cc(Cl)c1)c1cccc2oc(=O)[nH]c12
- Ki [1]: > 10000 nM

Structure (SMILES): O=C1COc2cccc(C(=O)Nc3cccc(Cl)c3)c2N1
- Ki [1]: 2900 nM

Structure (SMILES): Cn1c(=O)[nH]c2c(C(=O)Nc3cccc(Cl)c3)cccc21
- Ki [1]: > 10000 nM

Structure (SMILES): O=C(Nc1cccc(Cl)c1)c1cccc2nc[nH]c12
- Ki [1]: > 10000 nM

Structure (SMILES): Cc1cccc(NC(=O)c2cccc3oc(=O)[nH]c23)n1
- Ki [1]: 95 nM
- IC50 [2]: 60 nM
- clearance [3]: 8.2 mL/min/kg
- bioavailability [4]: 64%
- Vd [5]: 0.18 L/kg
- half-life [6]: 13.2 min
- Kp at 3 h [7]: 0.06
- minimal effective dose (Mus musculus): 10 mg/kg

Structure (SMILES): O=C(Nc1cccc(Cl)c1)c1cccc2nn[nH]c12
- Ki [1]: > 10000 nM

Structure (SMILES): Cc1cccc(NC(=O)c2cccc3oc(=O)[nH]c23)c1
- Ki [1]: 109 nM
- IC50 [2]: 104 nM

Structure (SMILES): O=C(Nc1cccc(Cl)c1)c1cccc2[nH]c(=O)oc12
- Ki [1]: > 10000 nM

Structure (SMILES): CC(=O)Nc1ccccc1C(=O)Nc1cccc(Cl)c1
- Ki [1]: > 10000 nM

Structure (SMILES): O=C(Nc1cccc(Br)c1)c1cccc2oc(=O)[nH]c12
- Ki [1]: 56 nM
- IC50 [2]: 94 nM

Structure (SMILES): Cc1nccc(NC(=O)c2cccc3oc(=O)[nH]c23)n1
- Ki [1]: 1970 nM

Structure (SMILES): O=C(Nc1ccccn1)c1cccc2oc(=O)[nH]c12
- Ki [1]: 251 nM

Structure (SMILES): N#Cc1cccc(NC(=O)c2cccc3oc(=O)[nH]c23)c1
- Ki [1]: 327 nM

Structure (SMILES): Cc1nc(NC(=O)c2cccc3oc(=O)[nH]c23)cs1
- Ki [1]: 250 nM

Structure (SMILES): COc1cccc(NC(=O)c2cccc3oc(=O)[nH]c23)c1
- Ki [1]: 3900 nM

Structure (SMILES): O=C(Nc1ccccc1Cl)c1cccc2oc(=O)[nH]c12
- Ki [1]: > 10000 nM

Structure (SMILES): O=C(Nc1cccc(Cl)c1)c1cccc2oc(=O)[nH]c12
- Ki [1]: 68 nM
- IC50 [2]: 195 nM

Structure (SMILES): Cc1cc(NC(=O)c2cccc3oc(=O)[nH]c23)ccn1
- Ki [1]: 3100 nM

Structure (SMILES): O=C(Nc1ccc(Cl)cc1)c1cccc2oc(=O)[nH]c12
- Ki [1]: 3800 nM

Structure (SMILES): O=C(Nc1cccc(C(F)(F)F)c1)c1cccc2oc(=O)[nH]c12
- Ki [1]: 485 nM

Structure (SMILES): O=C(Nc1ccccc1)c1cccc2oc(=O)[nH]c12
- Ki [1]: 2200 nM

Structure (SMILES): O=C(Nc1cccc(Cl)c1)c1cccc2cc[nH]c12
- Ki [1]: 3900 nM
